Reference: ChEMBL document CHEMBL4257575, “Discovery of Novel Flavonoid Dimers To Reverse Multidrug Resistance Protein 1 (MRP1, ABCC1) Mediated Drug Resistance in Cancers Using a High Throughput Platform with "Click Chemistry"” (J Med Chem, 2018)

What follows are compounds tested against Multidrug resistance-associated protein 1 (Homo sapiens, UniProt P33527) (assay: Inhibition of MRP1 in human 2008/MRP1 cells assessed as potentiation of doxorubicin-induced cytotoxicity by measuring cell survival at 2 uM after 5 days by MTS assay relative to control). Conditions: 120 h.
Multidrug resistance-associated protein 1, sequence (P33527 whole entry): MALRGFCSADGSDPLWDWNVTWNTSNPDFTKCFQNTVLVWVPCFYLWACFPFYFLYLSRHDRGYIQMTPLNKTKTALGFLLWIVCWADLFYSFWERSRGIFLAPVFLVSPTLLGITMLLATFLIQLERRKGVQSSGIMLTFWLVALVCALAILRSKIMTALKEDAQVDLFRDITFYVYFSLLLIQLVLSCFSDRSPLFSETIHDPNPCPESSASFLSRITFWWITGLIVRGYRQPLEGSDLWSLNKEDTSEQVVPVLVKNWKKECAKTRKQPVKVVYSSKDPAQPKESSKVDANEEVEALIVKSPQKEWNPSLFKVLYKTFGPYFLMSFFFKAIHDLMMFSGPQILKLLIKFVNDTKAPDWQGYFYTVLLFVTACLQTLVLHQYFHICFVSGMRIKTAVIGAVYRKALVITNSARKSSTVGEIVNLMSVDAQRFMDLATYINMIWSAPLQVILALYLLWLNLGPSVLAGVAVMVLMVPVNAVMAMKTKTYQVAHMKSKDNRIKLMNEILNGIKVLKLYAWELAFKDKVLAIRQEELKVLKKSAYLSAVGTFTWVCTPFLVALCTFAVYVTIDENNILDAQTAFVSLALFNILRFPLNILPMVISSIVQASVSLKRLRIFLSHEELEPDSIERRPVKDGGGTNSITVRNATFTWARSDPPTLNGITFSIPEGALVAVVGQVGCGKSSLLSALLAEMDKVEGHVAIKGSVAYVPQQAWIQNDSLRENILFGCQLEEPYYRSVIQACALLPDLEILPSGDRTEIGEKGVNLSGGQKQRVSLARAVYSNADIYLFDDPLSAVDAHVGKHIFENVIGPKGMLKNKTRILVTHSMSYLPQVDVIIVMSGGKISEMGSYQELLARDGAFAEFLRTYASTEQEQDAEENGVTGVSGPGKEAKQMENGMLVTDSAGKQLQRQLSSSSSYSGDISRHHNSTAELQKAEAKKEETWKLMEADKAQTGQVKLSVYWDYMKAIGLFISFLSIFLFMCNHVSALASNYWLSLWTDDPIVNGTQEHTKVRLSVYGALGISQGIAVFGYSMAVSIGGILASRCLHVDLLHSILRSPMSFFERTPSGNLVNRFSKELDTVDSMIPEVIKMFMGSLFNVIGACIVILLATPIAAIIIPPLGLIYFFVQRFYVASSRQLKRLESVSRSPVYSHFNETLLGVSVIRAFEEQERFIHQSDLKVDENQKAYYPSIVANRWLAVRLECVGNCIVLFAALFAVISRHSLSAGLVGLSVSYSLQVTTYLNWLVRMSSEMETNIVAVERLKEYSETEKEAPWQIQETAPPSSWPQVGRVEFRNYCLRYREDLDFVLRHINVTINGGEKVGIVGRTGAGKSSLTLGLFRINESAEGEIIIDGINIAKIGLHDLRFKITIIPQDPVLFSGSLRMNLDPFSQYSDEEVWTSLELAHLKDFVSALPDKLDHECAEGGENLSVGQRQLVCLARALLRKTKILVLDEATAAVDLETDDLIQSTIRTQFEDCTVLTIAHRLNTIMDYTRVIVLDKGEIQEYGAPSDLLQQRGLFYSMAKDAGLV
Format: cell-based
How it was run: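 2008/MRP1 cells (retroviral human MRP1 transfectant; RPMI 1640, 10% FBS) at 4,000 per well, with 100 nM doxorubicin plus crude, unpurified click products in DMSO: 2 µM in the primary screen, 1 µM in the secondary. Incubated 5 days at 37 °C. MTS/PMS added for 2 h at 37 °C, absorbance read at 490 nm. % survival is relative to wells without DOX or product. Run in triplicate, at least three experiments.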

Structure (SMILES)	Survival [%]
COc1cccc(COc2c(-c3ccc(OCCOCCn4cc(-c5ccc(-c6cn(CCOCCOc7ccc(-c8oc9ccccc9c(=O)c8OCc8cccc(OC)c8)cc7)nn6)cc5)nn4)cc3)oc3ccccc3c2=O)c1	88
Cc1ccc2oc(-c3ccc(OCCOCCOCCn4cc(CCN5C(=O)c6ccccc6C5=O)nn4)cc3)cc(=O)c2c1	81
O=c1cc(-c2ccc(OCCOCCOCCn3cc(CCCOc4ccc5c(=O)cc(-c6ccccc6)oc5c4)nn3)cc2)oc2ccccc12	54
Cc1ccc(O)c(C(=O)/C=C/c2ccc(OCCCCc3cn(CCOc4cccc5c(=O)cc(-c6ccccc6)oc45)nn3)cc2)c1	77
CCc1ccc(O)c(C(=O)/C=C/c2ccc(OCCCCc3cn(CCOCCOCCOc4ccc(-c5cc(=O)c6cc(F)ccc6o5)cc4)nn3)cc2)c1	67
O=c1[nH]c(-c2ccc(OCCCc3cn(CCOc4cccc5c(=O)cc(-c6ccccc6)oc45)nn3)cc2)nc2ccccc12	67
O=C1c2ccccc2C(=O)N1CCc1cn(CCOCCOc2cccc(-c3oc4ccccc4c(=O)c3OCc3ccccc3)c2)nn1	62
O=c1cc(-c2ccc(OCCOCCn3cc(CCCOc4ccc(-c5cc(=O)c6cc(F)ccc6o5)cc4)nn3)cc2)oc2ccccc12	93
CN(CCN(C)Cc1cn(CCOCCOCCOc2ccc(-c3oc4ccccc4c(=O)c3OCc3ccccc3)cc2)nn1)Cc1cn(CCOCCOCCOc2ccc(-c3oc4ccccc4c(=O)c3OCc3ccccc3)cc2)nn1	84
O=c1cc(-c2ccccc2)oc2cc(OCCCc3cn(CCOCCOc4cccc(-c5oc6ccccc6c(=O)c5OCc5ccccc5)c4)nn3)ccc12	65
Cc1ccc(O)c(C(=O)/C=C/c2ccc(OCCCCc3cn(CCOCCOCCOc4ccc(-c5cc(=O)c6cc(F)ccc6o5)cc4)nn3)cc2)c1	72
CN(CCN(C)Cc1cn(CCOCCOCCOc2ccc3c(=O)cc(-c4ccccc4)oc3c2)nn1)Cc1cn(CCOCCOCCOc2ccc3c(=O)cc(-c4ccccc4)oc3c2)nn1	88
O=C(/C=C/c1ccc(OCCCCc2cn(CCOc3cccc4c(=O)cc(-c5ccccc5)oc34)nn2)cc1)c1ccc(F)cc1O	73
O=c1cc(-c2ccc(OCCCc3cn(CCOCCOc4ccc(-c5oc6ccccc6c(=O)c5OCc5ccccc5)cc4)nn3)cc2)oc2cc(F)ccc12	60
O=c1c(OCc2ccccc2)c(-c2ccc(OCCOCCOCCn3cc(-c4ccc(-c5cn(CCOCCOCCOc6ccc(-c7oc8ccccc8c(=O)c7OCc7ccccc7)cc6)nn5)cc4)nn3)cc2)oc2ccccc12	86
C#CCCCOc1ccc(-c2cc(=O)c3cc(F)ccc3o2)cc1	81
CCc1ccc(O)c(C(=O)/C=C/c2ccc(OCCCCc3cn(CCOCCOc4ccc(-c5oc6ccccc6c(=O)c5OCc5ccccc5)cc4)nn3)cc2)c1	69
O=c1cc(-c2ccccc2)oc2cc(OCCCc3cn(CCOCCOCCOc4ccc5c(=O)cc(-c6ccccc6)oc5c4)nn3)ccc12	57
O=c1cc(-c2ccccc2)oc2cc(OCCOCCOCCn3cc(CN(Cc4cn(CCOCCOCCOc5ccc6c(=O)cc(-c7ccccc7)oc6c5)nn4)Cc4cn(CCOCCOCCOc5ccc6c(=O)cc(-c7ccccc7)oc6c5)nn4)nn3)ccc12	77
Cc1ccc(C(=O)/C=C/c2ccc(OCCCCc3cn(CCOCCOc4ccc(-c5oc6ccccc6c(=O)c5OCc5ccccc5)cc4)nn3)cc2)c(O)c1	66

Structure (SMILES)	Survival [%]
Cc1ccc(C(=O)/C=C/c2ccc(OCCCCc3cn(CCOCCOc4cccc(-c5oc6ccccc6c(=O)c5OCc5ccccc5)c4)nn3)cc2)c(O)c1	79
O=c1cc(-c2ccc(OCCOCCOCCn3cc(COCCOc4ccc5c(=O)cc(-c6ccccc6)oc5c4)nn3)cc2)oc2ccccc12	59
O=c1cc(-c2ccccc2)oc2cc(OCCN(Cc3ccccc3)Cc3cn(CCOCCOc4cccc(-c5oc6ccccc6c(=O)c5OCc5ccccc5)c4)nn3)ccc12	73
O=c1c(OCc2ccccc2)c(-c2ccc(OCCOCCn3cc(CN(Cc4ccccc4)Cc4cn(CCOCCOc5ccc(-c6oc7ccccc7c(=O)c6OCc6ccccc6)cc5)nn4)nn3)cc2)oc2ccccc12	62
O=C(/C=C/c1ccc(OCCCCc2cn(CCOCCOc3ccc(-c4cc(=O)c5cc(F)ccc5o4)cc3)nn2)cc1)c1ccc(F)cc1O	70
O=c1c(OCc2ccccc2)c(-c2ccc(OCCOCCn3cc(CN(Cc4cn(CCOCCOc5ccc(-c6oc7ccccc7c(=O)c6OCc6ccccc6)cc5)nn4)Cc4cn(CCOCCOc5ccc(-c6oc7ccccc7c(=O)c6OCc6ccccc6)cc5)nn4)nn3)cc2)oc2ccccc12	77
COc1cccc(COc2c(-c3ccc(OCCOCCn4cc(CCCCOc5ccc(/C=C/C(=O)c6cc(C)ccc6O)cc5)nn4)cc3)oc3ccccc3c2=O)c1	75
[N-]=[N+]=NCCOCCOc1ccc(-c2oc3ccccc3c(=O)c2OCc2ccccc2)cc1	72
O=c1cc(-c2ccc(OCCCc3cn(CCOc4cccc5c(=O)cc(-c6ccccc6)oc45)nn3)cc2)oc2ccc(F)cc12	89
O=C(/C=C/c1ccc(OCCCCc2cn(CCOCCOc3ccc(-c4oc5ccccc5c(=O)c4OCc4ccccc4)cc3)nn2)cc1)c1ccccc1O	72
COc1cccc(COc2c(-c3ccc(OCCOCCn4cc(CCCOc5ccc(-c6cc(=O)c7cc(F)ccc7o6)cc5)nn4)cc3)oc3ccccc3c2=O)c1	86
COc1cccc(COc2c(-c3ccc(OCCOCCn4cc(CCCCOc5ccc6c(=O)cc(-c7ccccc7)oc6c5)nn4)cc3)oc3ccccc3c2=O)c1	86
O=c1c(OCc2ccccc2)c(-c2cccc(OCCOCCn3cc(CN(Cc4cn(CCOCCOc5cccc(-c6oc7ccccc7c(=O)c6OCc6ccccc6)c5)nn4)Cc4cn(CCOCCOc5cccc(-c6oc7ccccc7c(=O)c6OCc6ccccc6)c5)nn4)nn3)c2)oc2ccccc12	91
Cc1ccc(O)c(C(=O)/C=C/c2ccc(OCCCCc3cn(CCOCCOc4cccc(-c5oc6ccccc6c(=O)c5OCc5ccccc5)c4)nn3)cc2)c1	78
O=Cc1ccc(OCCCCc2cn(CCOCCOc3ccc(-c4oc5ccccc5c(=O)c4OCc4ccccc4)cc3)nn2)cc1	59
O=Cc1ccc(OCCCCc2cn(CCOCCOc3ccc(-c4cc(=O)c5ccccc5o4)cc3)nn2)cc1	75
O=c1cc(-c2ccc(OCCOCCOCCn3cc(CNc4ccccc4)nn3)cc2)oc2ccccc12	88
CCc1ccc(O)c(C(=O)/C=C/c2ccc(OCCCCc3cn(CCOCCOc4ccc(-c5oc6ccccc6c(=O)c5OCc5cccc(OC)c5)cc4)nn3)cc2)c1	76
Cc1ccc2oc(-c3ccc(OCCOCCOCCn4cc(CCCCOc5ccc(C=O)cc5)nn4)cc3)cc(=O)c2c1	72
CN(CCN(C)Cc1cn(CCOCCOc2ccc(-c3cc(=O)c4ccccc4o3)cc2)nn1)Cc1cn(CCOCCOc2ccc(-c3cc(=O)c4ccccc4o3)cc2)nn1	87

Structure (SMILES)	Survival [%]
O=C(/C=C/c1ccc(OCCCCc2cn(CCOCCOc3cccc(-c4oc5ccccc5c(=O)c4OCc4ccccc4)c3)nn2)cc1)c1ccc(F)cc1O	68
COc1cccc(COc2c(-c3ccc(OCCOCCn4cc(CCCCOc5ccc(C=O)cc5)nn4)cc3)oc3ccccc3c2=O)c1	76
O=c1cc(-c2ccccc2)oc2cc(OCCOCCOCCn3cc(-c4ccc(-c5cn(CCOCCOCCOc6ccc7c(=O)cc(-c8ccccc8)oc7c6)nn5)cc4)nn3)ccc12	88
Cc1ccc(O)c(C(=O)/C=C/c2ccc(OCCCCc3cn(CCOCCOc4ccc(-c5cc(=O)c6cc(F)ccc6o5)cc4)nn3)cc2)c1	82
O=c1cc(-c2ccc(OCCOCCOCCn3cc(-c4ccc(-c5cn(CCOCCOCCOc6ccc(-c7cc(=O)c8ccccc8o7)cc6)nn5)cc4)nn3)cc2)oc2ccccc12	83
[N-]=[N+]=NCCOCCOc1cccc(-c2oc3ccccc3c(=O)c2OCc2ccccc2)c1	86
O=c1cc(-c2ccccc2)oc2cc(OCCCc3cn(CCOCCOc4ccc(-c5oc6ccccc6c(=O)c5OCc5ccccc5)cc4)nn3)ccc12	51
O=c1cc(-c2ccc(OCCOCCOCCn3cc(CCCOc4ccc(-c5cc(=O)c6cc(F)ccc6o5)cc4)nn3)cc2)oc2ccccc12	79
C#CCCCCOc1ccc(/C=C/C(=O)c2cc(C)ccc2O)cc1	100
O=c1cc(-c2ccccc2)oc2cc(OCCOCCn3cc(CCCOc4ccc(-c5cc(=O)c6cc(F)ccc6o5)cc4)nn3)ccc12	111
O=c1cc(-c2ccccc2)oc2cc(OCCOCCOCCn3cc(CN4CCN(Cc5cn(CCOCCOCCOc6ccc7c(=O)cc(-c8ccccc8)oc7c6)nn5)CC4)nn3)ccc12	89
O=c1c(OCc2ccccc2)c(-c2ccc(OCCOCCOCCn3cc(CNc4ccccc4)nn3)cc2)oc2ccccc12	87
COc1cccc(COc2c(-c3ccc(OCCOCCn4cc(CCCCOc5ccc(-c6cc(=O)c7cc(C)ccc7o6)cc5)nn4)cc3)oc3ccccc3c2=O)c1	78
COc1cccc(COc2c(-c3ccc(OCCCCc4cn(CCOCCOCCOc5ccc6c(=O)cc(-c7ccccc7)oc6c5)nn4)cc3)oc3ccccc3c2=O)c1	78
COCOc1cc(OCc2ccccc2)c2c(=O)cc(-c3ccc(OCCCc4cn(CCOCCOc5ccc6c(=O)cc(-c7ccccc7)oc6c5)nn4)cc3)oc2c1	54
O=c1cc(-c2ccc(OCCCc3cn(CCOCCOc4ccc(-c5oc6ccccc6c(=O)c5OCc5ccccc5)cc4)nn3)cc2)oc2ccccc12	50
O=c1cc(-c2ccc(OCCCc3cn(CCOCCOc4ccc(-c5oc6ccccc6c(=O)c5OCc5ccccc5)cc4)nn3)cc2)oc2ccc(F)cc12	97
COc1cccc(COc2c(-c3ccc(OCCOCCn4cc(-c5cccc(-c6cn(CCOCCOc7ccc(-c8oc9ccccc9c(=O)c8OCc8cccc(OC)c8)cc7)nn6)c5)nn4)cc3)oc3ccccc3c2=O)c1	82
